Published values pooled from the literature.
Protocols differ between the studies behind these lines.
Cell line: HeLa
Observed: cell growth or viability

The IC50 of `Oc1c(Br)cc(Br)c2cccnc12` is reported as 83.2 µM (MTT; 48 h).
`COC(=O)CN=c1scc(-c2ccccc2)n1-c1ccc(OC)cc1` gave an IC50 of 6.75 µM (MTT; 72 h).
`COc1ccc(C(=O)O[C@@H]2CN3Cc4c(cc5c(c4OC)OCO5)[C@@]24C=C[C@H](OC)C[C@@H]34)cc1OC` has an IC50 of 4.8 µM (WST-1; 48 h).
For `NCCCOc1cc(NC(=O)c2cccc(C(=O)Nc3cc(OCCCN)c4ccccc4n3)n2)nc2ccccc12`, the IC50 was 1.4 µM (ATP luminescence; 72 h).
`C#CCOc1ccc(C(=O)c2ccc(-c3cccc(NC(=O)CCc4cccc5c4B(O)OC5)c3)cc2)cc1` gave an IC50 of 4.4 µM (ATP luminescence; 72 h).
`COc1ccc(-c2cc(=O)c3c(OC)cc(C)cc3o2)cc1` has an IC50 of 28.4 µM (MTT; 48 h).
The IC50 of `CC1(C)S[C@@H]2[C@H](NC(=O)[C@H](N)c3ccccc3)C(=O)N2[C@H]1C(=O)O` is reported as 72.7 µg/mL (ATP luminescence; 48 h).
`C(C#CC1CC1)#CC1CC1` has an IC50 of 14.5 µg/mL (MTT; 24 h).
`CC(=O)O[C@H](C)C(=O)CCCCC[C@@H]1NC(=O)[C@H]2CCCN2C(=O)[C@H](Cc2ccccc2)NC(=O)C(C)(C)NC1=O` has an IC50 of 0.119 µM (XTT).
`COc1ccc(C(=O)c2cc3c(-c4ccccc4)c(OC)ccc3o2)cc1` has an IC50 of 1.3 µM.
The IC50 of `Cc1ccc2c(Br)cc(Br)c(O)c2n1` is reported as > 150 µM (MTT; 48 h).
`O=C(Cn1ccnc1[N+](=O)[O-])NCc1ccccc1` has an IC50 of > 380 µM.
With `COC1=C2C[C@@H](C)C[C@H](OC)[C@H](O)[C@@H](C)/C=C(\C)[C@H](OC(N)=O)[C@@H](OC)/C=C\C=C(/C)C(=O)NC(=CC1=O)C2=O` the IC50 was 0.651 µM (MTT).
`COc1cccc(Oc2ccccc2NC(=O)CNC(=O)c2c(C)cc(C)cc2C)c1` gave an IC50 of 6.5 µM.
With `CC(=O)c1ccc(-c2cccc(NC(=O)CCc3cccc4c3B(O)OC4)c2)cc1` the IC50 was 0.858 µM (ATP luminescence; 72 h).
With `Cc1ccc(C#CC#Cc2ccc(C)cc2)cc1` the IC50 was 70.5 µg/mL (MTT; 24 h).
With `COc1cccc(C(=O)c2cc3c(-c4ccccc4)c(O)ccc3o2)c1` the IC50 was 27 µM.
The IC50 of `COc1cc(C)c(-c2c(C)cc(OC)c3c(=O)cc(-c4ccccc4)oc23)c2oc(-c3ccccc3)cc(=O)c12` is reported as 11.8 µM (MTT; 48 h).
`CC1(C)CC[C@]2(C(=O)O)CC[C@]3(C)C(=CC[C@@H]4[C@@]5(C)CC[C@H](O)C(C)(C)[C@@H]5CC[C@]43C)[C@@H]2C1` has an IC50 of 34.8 µM (MTT; 48 h).
With `O=C(Nc1cc(OCCN2CCCC2)c2ccccc2n1)c1cc(Cl)cc(C(=O)Nc2cc(OCCN3CCCC3)c3ccccc3n2)n1` the IC50 was 4.7 µM (ATP luminescence; 72 h).
`Cc1c(O)c(=O)ccn1-c1cccc(C(=O)O)c1` gave an IC50 of 600 µM (MTT; 72 h).
With `COc1ccc(-c2cc(=O)c3c(OC)cc(OC)c(-c4c(OC)cc(OC)c5c(=O)cc(-c6ccc(OC)cc6)oc45)c3o2)cc1` the IC50 was 39.5 µM (MTT; 48 h).
`COc1ccc2oc(C(=O)c3ccccc3)cc2c1-c1ccccc1` gave an IC50 of > 50 µM.
`C[C@@H](O)C(=O)CCCCC[C@@H]1NC(=O)[C@H]2CCCN2C(=O)[C@H](Cc2ccccc2)NC(=O)C(C)(C)NC1=O` has an IC50 of 0.17 µM (XTT).
With `COc1cc(OC)c2c(=O)cc(-c3ccc(C(F)(F)F)cc3)oc2c1-c1c(OC)cc(OC)c2c(=O)cc(-c3ccc(C(F)(F)F)cc3)oc12` the IC50 was > 100 µM (MTT; 48 h).
`COc1cccc2c1C(=O)c1c(O)c3c(c(O)c1C2=O)C[C@@](O)(C(=O)CO)C[C@@H]3O[C@H]1C[C@H](N)[C@H](O)[C@H](C)O1` has an IC50 of 0.46 µM (SRB).
For `OCCCC#CC#CCCCO`, the IC50 was 39.3 µg/mL (MTT; 24 h).
The IC50 of `CN(C)CCCOc1cc(NC(=O)c2cc(Cl)cc(C(=O)Nc3cc(OCCCN(C)C)c4ccccc4n3)n2)nc2ccccc12` is reported as 1.6 µM (ATP luminescence; 72 h).
For `Cc1c(O)c(=O)ccn1CCO`, the IC50 was ≥ 100 µM (MTT; 72 h).
For `C(C#Cc1ccccc1)#Cc1ccccc1`, the IC50 was 3.77 µg/mL (MTT; 24 h).
For `COc1cc(OC)c2c(=O)cc(-c3ccccc3Br)oc2c1`, the IC50 was > 100 µM (MTT; 48 h).
The IC50 of `CC1(C)SC2C(NC(=O)C(NC(=O)C3=C(O)C(Cc4ccc(F)cc4)NC3=O)c3ccccc3)C(=O)N2C1C(=O)O` (stereo not drawn) is reported as 123 µg/mL (ATP luminescence; 48 h).
For `COC(=O)CN=c1scc(-c2ccccc2)n1-c1ccccc1[N+](=O)[O-]`, the IC50 was 6.02 µM (MTT; 72 h).
The IC50 of `CN(C)CCOc1cc(NC(=O)c2cc(Cl)cc(C(=O)Nc3cc(OCCN(C)C)c4ccccc4n3)n2)nc2ccccc12` is reported as 3.2 µM (ATP luminescence; 72 h).
With `CC1(C)SC2C(NC(=O)C(NC(=O)C3=C(O)C4CCCN4C3=O)c3ccccc3)C(=O)N2C1C(=O)O` (stereo not drawn) the IC50 was 52.1 µg/mL (ATP luminescence; 48 h).
With `CN(C)CCCOc1cc(NC(=O)c2cccc(C(=O)Nc3cc(OCCCN(C)C)c4ccccc4n3)n2)nc2ccccc12` the IC50 was 3 µM (ATP luminescence; 72 h).
`COc1cc(C)c(-c2c(C)cc(OC)c3c(=O)cc(-c4ccccc4Br)oc23)c2oc(-c3ccccc3Br)cc(=O)c12` has an IC50 of 18.5 µM (MTT; 48 h).
For `c1cnc2c(c1)ccc1cccnc12`, the IC50 was > 50 µM (MTT; 48 h).
`CC1(C)SC2C(NC(=O)C(NC(=O)C3=C(O)C(Cc4ccccc4)NC3=O)c3ccccc3)C(=O)N2C1C(=O)O` (stereo not drawn) gave an IC50 of 122 µg/mL (ATP luminescence; 48 h).
With `COc1cccc(C(=O)O[C@@H]2CN3Cc4c(cc5c(c4OC)OCO5)[C@@]24C=C[C@H](OC)C[C@@H]34)c1` the IC50 was > 10 µM (WST-1; 48 h).
With `CC1(C)SC2C(NC(=O)C(NC(=O)C3=C(O)C(c4ccccc4)NC3=O)c3ccccc3)C(=O)N2C1C(=O)O` (stereo not drawn) the IC50 was 47.6 µg/mL (ATP luminescence; 48 h).
`COc1cc(OC)c2c(=O)cc(-c3ccccc3Br)oc2c1-c1c(OC)cc(OC)c2c(=O)cc(-c3ccccc3Br)oc12` gave an IC50 of 10.4 µM (MTT; 48 h).
With `COc1nc(OCc2cccc(-c3ccccc3)c2C)ccc1CNCCNC(C)=O` the IC50 was 3.6 µM (MTT).
`COc1cc(OC)c2c(=O)cc(-c3ccccc3)oc2c1` gave an IC50 of 73.7 µM (MTT; 48 h).
For `C#CCOc1cc(C(=O)Nc2cc(OCCN)c3ccccc3n2)nc(C(=O)Nc2cc(OCCN)c3ccccc3n2)c1`, the IC50 was 5.2 µM (ATP luminescence; 72 h).
